Test results from ChEMBL document CHEMBL1156144, “Biaryl ethers as novel non-nucleoside reverse transcriptase inhibitors with improved potency against key mutant viruses” (J Med Chem, 2009).

What was measured:
[1] = Volume of distribution in Sprague-Dawley rat at 2 mg/kg, iv; type: ADME, organism-based; design: dose 2 mg/kg, route intravenous; details: in vivo
[2] = test system: Human immunodeficiency virus; assay: Antiviral activity against HIV with reverse transcriptase K101E/G190A double mutant assessed as inhibition of viral replication; type: functional, organism-based; details: Human immunodeficiency virus 1
[3] = test system: Human immunodeficiency virus; assay: Antiviral activity against HIV with reverse transcriptase K103N/P225H double mutant assessed as inhibition of viral replication; type: functional, organism-based; details: Human immunodeficiency virus 1
[4] = test system: Human immunodeficiency virus; assay: Antiviral activity against HIV with reverse transcriptase MDRC4 mutant assessed as inhibition of viral replication; type: functional, organism-based; details: Human immunodeficiency virus 1
[5] = test system: Human immunodeficiency virus; assay: Antiviral activity against wild type HIV H9-3B infected in human MT2 cells assessed as inhibition of viral replication measuring p24 level after 3 days in presence of 10% fetal bovine serum; type: functional; details: Human immunodeficiency virus 1, MT2, Serum; read-out: CIC95
Outline: (§1)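 Multiple-cycle spread assay in MT2 cells with wild-type H9IIIB virus. Cells were infected overnight at moi ≈ 0.01 without compound, washed, then cultured 3 days across varying compound concentrations in RPMI 1640 with 10% FBS or 50% NHS. p24 was measured in supernatants. CIC95 is the lowest concentration inhibiting replication ≥95%, as the geometric mean of ≥2 determinations.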

[6] = test system: Human immunodeficiency virus; assay: Antiviral activity against HIV with reverse transcriptase Y181C/G190A double mutant assessed as inhibition of viral replication; type: functional, organism-based; details: Human immunodeficiency virus 1
[7] = Volume of distribution in Beagle dog at 0.5 mg/kg, iv; type: ADME, organism-based, Canis lupus familiaris; design: dose 0.5 mg/kg, route intravenous; details: in vivo
[8] = test system: Human immunodeficiency virus; assay: Antiviral activity against HIV with reverse transcriptase MDRC4 mutant assessed as inhibition of viral replication relative to wild type; type: functional
[9] = Clearance in Sprague-Dawley rat at 2 mg/kg, iv; type: ADME, organism-based; design: dose 2 mg/kg, route intravenous; details: in vivo
[10] = Half life in Beagle dog at 0.5 mg/kg, iv; type: ADME, organism-based, Canis lupus familiaris; design: dose 0.5 mg/kg, route intravenous; details: in vivo
[11] = test system: Human immunodeficiency virus; assay: Antiviral activity against HIV with reverse transcriptase V106A/G190A/F227L mutant assessed as inhibition of viral replication; type: functional, organism-based; details: Human immunodeficiency virus 1
[12] = test system: Human immunodeficiency virus; assay: Antiviral activity against HIV with reverse transcriptase Y181C mutant assessed as inhibition of viral replication; type: functional, organism-based; details: Human immunodeficiency virus 1
[13] = test system: Human immunodeficiency virus; assay: Antiviral activity against HIV with reverse transcriptase Y181C mutant assessed as inhibition of viral replication relative to wild type; type: functional
[14] = test system: Human immunodeficiency virus; assay: Antiviral activity against HIV with reverse transcriptase K103N/P225H double mutant assessed as inhibition of viral replication relative to wild type; type: functional
[15] = test system: Human immunodeficiency virus; assay: Antiviral activity against HIV with reverse transcriptase K103N/Y181C/G190A mutant assessed as inhibition of viral replication; type: functional, organism-based; details: Human immunodeficiency virus 1
[16] = Half life in rhesus monkey at 1 mg/kg, iv; type: ADME, organism-based, Macaca mulatta; design: dose 1 mg/kg, route intravenous; details: in vivo
[17] = test system: Human immunodeficiency virus; assay: Antiviral activity against HIV with reverse transcriptase K103N mutant assessed as inhibition of viral replication relative to wild type; type: functional
[18] = test system: Human immunodeficiency virus; assay: Antiviral activity against HIV with reverse transcriptase K101E/Y181C/G190A mutant assessed as inhibition of viral replication; type: functional, organism-based; details: Human immunodeficiency virus 1
[19] = test system: Human immunodeficiency virus; assay: Antiviral activity against HIV with reverse transcriptase Y181C mutant infected in human MT2 cells assessed as inhibition of viral replication measuring p24 level after 3 days in presence of 10% fetal bovine serum; type: functional; details: Human immunodeficiency virus 1, MT2, Serum, 72 h; read-out: CIC95
Outline: (§2)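 Multiple-cycle replication (Spread) assay in MT2 cells with H9IIIB-background mutant virus. Cells were infected overnight at moi ≈ 0.01 without compound, washed, then cultured 3 days across a range of compound concentrations in medium with 10% FBS. p24 was measured in supernatants. CIC95 is the lowest concentration inhibiting replication by ≥95%, reported as the geometric mean of ≥2 determinations.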

[20] = test system: Human immunodeficiency virus; assay: Antiviral activity against HIV with reverse transcriptase K101E/G190A double mutant assessed as inhibition of viral replication relative to wild type; type: functional
[21] = test system: Human immunodeficiency virus; assay: Antiviral activity against HIV with reverse transcriptase V106A/G190A/F227L mutant assessed as inhibition of viral replication relative to wild type; type: functional
[22] = test system: Human immunodeficiency virus; assay: Antiviral activity against HIV with reverse transcriptase K103N mutant infected in human MT2 cells assessed as inhibition of viral replication measuring p24 level after 3 days in presence of 10% fetal bovine serum; type: functional; details: Human immunodeficiency virus 1, MT2, Serum, 72 h; read-out: CIC95; outline: as §2
[23] = test system: Human immunodeficiency virus; assay: Antiviral activity against HIV with reverse transcriptase K101E/Y181C/G190A mutant assessed as inhibition of viral replication relative to wild type; type: functional
[24] = Half life in Sprague-Dawley rat at 2 mg/kg, iv; type: ADME, organism-based; design: dose 2 mg/kg, route intravenous; details: in vivo
[25] = Oral bioavailability in Beagle dog at 1 mg/kg; type: ADME, organism-based, Canis lupus familiaris; details: in vivo
[26] = test system: Human immunodeficiency virus; assay: Antiviral activity against HIV with reverse transcriptase K103N/G190A double mutant assessed as inhibition of viral replication; type: functional, organism-based; details: Human immunodeficiency virus 1
[27] = test system: Human immunodeficiency virus; assay: Antiviral activity against HIV with reverse transcriptase G190A mutant assessed as inhibition of viral replication relative to wild type; type: functional
Rattus norvegicus = assay: AUC in Sprague-Dawley rat at 10 mg/kg, po; type: ADME, organism-based, Plasma; design: dose 10 mg/kg, route oral; details: in vivo
[28] = Clearance in Beagle dog at 0.5 mg/kg, iv; type: ADME, organism-based, Canis lupus familiaris; design: dose 0.5 mg/kg, route intravenous; details: in vivo
[29] = test system: Human immunodeficiency virus; assay: Antiviral activity against HIV with reverse transcriptase CNDO mutant assessed as inhibition of viral replication; type: functional, organism-based; details: Human immunodeficiency virus 1
[30] = test system: Human immunodeficiency virus; assay: Antiviral activity against HIV with reverse transcriptase K103N/Y181C double mutant infected in human MT2 cells assessed as inhibition of viral replication measuring p24 level after 3 days in presence of 10% fetal bovine serum; type: functional; details: Human immunodeficiency virus 1, MT2, Serum, 72 h; read-out: CIC95; outline: as §2
[31] = test system: Human immunodeficiency virus; assay: Antiviral activity against HIV with reverse transcriptase CNDO mutant assessed as inhibition of viral replication relative to wild type; type: functional
[32] = test system: Human immunodeficiency virus; assay: Antiviral activity against HIV with reverse transcriptase Y181C/G190A double mutant assessed as inhibition of viral replication relative to wild type; type: functional
[33] = test system: Human immunodeficiency virus; assay: Antiviral activity against HIV with reverse transcriptase K103N mutant assessed as inhibition of viral replication; type: functional, organism-based; details: Human immunodeficiency virus 1
[34] = Volume of distribution in rhesus monkey at 1 mg/kg, iv; type: ADME, organism-based, Macaca mulatta; design: dose 1 mg/kg, route intravenous; details: in vivo
[35] = test system: Human immunodeficiency virus; assay: Antiviral activity against wild type HIV H9-3B infected in human MT2 cells assessed as inhibition of viral replication measuring p24 level after 3 days in presence of 50% normal human serum; type: functional; details: Human immunodeficiency virus 1, H9-3B, 72 h, read-out: CIC95; outline: as §1
[36] = test system: Human immunodeficiency virus; assay: Antiviral activity against HIV with reverse transcriptase L100I/K103N double mutant assessed as inhibition of viral replication relative to wild type; type: functional
[37] = Oral bioavailability in rhesus monkey at 5 mg/kg; details: in vivo
[38] = Inhibition of RNA-dependent DNA polymerase activity of wild type HIV reverse transcriptase assessed as BrdU incorporation by standard ECL assay; design: species or system Human immunodeficiency virus
Outline: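 Purified recombinant wild-type RT polymerase activity was measured using a 500-nt heteropolymeric RNA template and a biotinylated DNA primer. BrdU incorporation was detected with a ruthenylated anti-BrdU antibody by electrochemiluminescence. Ki is the geometric mean of at least two determinations, each within 25% of the mean.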

Canis familiaris = assay: AUC in Beagle dog at 1 mg/kg, po; type: ADME, organism-based, Canis lupus familiaris, Plasma; design: dose 1 mg/kg, route oral; details: in vivo
[39] = test system: Human immunodeficiency virus; assay: Antiviral activity against HIV with reverse transcriptase K103N/Y181C double mutant assessed as inhibition of viral replication; type: functional, organism-based; details: Human immunodeficiency virus 1
[40] = test system: Human immunodeficiency virus; assay: Antiviral activity against HIV with reverse transcriptase G190A mutant assessed as inhibition of viral replication; type: functional, organism-based; details: Human immunodeficiency virus 1
[41] = test system: Human immunodeficiency virus; assay: Antiviral activity against HIV with reverse transcriptase L100I mutant assessed as inhibition of viral replication; type: functional, organism-based; details: Human immunodeficiency virus 1
[42] = test system: Human immunodeficiency virus; assay: Antiviral activity against HIV with reverse transcriptase G190S mutant assessed as inhibition of viral replication relative to wild type; type: functional
[43] = test system: Human immunodeficiency virus; assay: Antiviral activity against HIV with reverse transcriptase K103N/Y181C/G190A mutant assessed as inhibition of viral replication relative to wild type; type: functional
[44] = test system: Human immunodeficiency virus; assay: Antiviral activity against HIV with reverse transcriptase G190S mutant assessed as inhibition of viral replication; type: functional, organism-based; details: Human immunodeficiency virus 1
[45] = test system: Human immunodeficiency virus; assay: Antiviral activity against HIV with reverse transcriptase K103N/G190A double mutant assessed as inhibition of viral replication relative to wild type; type: functional
[46] = test system: Human immunodeficiency virus; assay: Antiviral activity against HIV with reverse transcriptase L100I mutant assessed as inhibition of viral replication relative to wild type; type: functional
[47] = test system: Human immunodeficiency virus; assay: Antiviral activity against HIV with reverse transcriptase Y188L mutant assessed as inhibition of viral replication; type: functional, organism-based; details: Human immunodeficiency virus 1
[48] = test system: Human immunodeficiency virus; assay: Antiviral activity against HIV with reverse transcriptase Y188L mutant assessed as inhibition of viral replication relative to wild type; type: functional
[49] = test system: Human immunodeficiency virus; assay: Antiviral activity against HIV with reverse transcriptase L100I/K103N double mutant assessed as inhibition of viral replication; type: functional, organism-based; details: Human immunodeficiency virus 1
[50] = test system: Human immunodeficiency virus; assay: Antiviral activity against HIV with reverse transcriptase K103N/Y181C double mutant assessed as inhibition of viral replication relative to wild type; type: functional
[51] = Clearance in rhesus monkey at 1 mg/kg, iv; type: ADME, organism-based, Macaca mulatta; design: dose 1 mg/kg, route intravenous; details: in vivo
Rhesus monkey = assay: AUC in rhesus monkey at 5 mg/kg, po; type: ADME, organism-based, Macaca mulatta, Plasma; design: dose 5 mg/kg, route oral; details: in vivo

For `N#Cc1cc(Cl)cc(Oc2cc(OCc3n[nH]c4nc(N)ccc34)ccc2Cl)c1`, the Vd [1] was 2 L/kg, the IC50 [2] was 6.9 nM and the IC50 [3] was 2.2 nM. For the same compound, the IC50 [4] was 9 nM, the IC95 [5] was 5 nM and the IC50 [6] was 11.6 nM. For the same compound, the Vd [7] was 1.7 L/kg, the “fold change (FC)” value [8] was 6.43 and the clearance [9] was 9 mL/min/kg. The half-life [10] was 3.9 h, the IC50 [11] was > 1000 nM and the IC50 [12] was 4.8 nM. The “fold change (FC)” value [13] was 3.43, the “fold change (FC)” value [14] was 1.57 and the IC50 [15] was 110 nM. The half-life [16] was 2.1 h, the “fold change (FC)” value [17] was 1.86 and the IC50 [18] was 29.5 nM. The IC95 [19] was 27 nM, the “fold change (FC)” value [20] was 4.93 and the “fold change (FC)” value [21] was >714. The IC95 [22] was 11 nM, the “fold change (FC)” value [23] was 21.07 and the half-life [24] was 3.5 h. For the same compound, the bioavailability [25] was 47%, the IC50 [26] was 7.2 nM and the “fold change (FC)” value [27] was 2.07. The AUC (Rattus norvegicus) was 23 µM, the clearance [28] was 5.8 mL/min/kg and the IC50 [29] was 1.4 nM. For the same compound, the IC95 [30] was 101 nM, the “fold change (FC)” value [31] was 1 and the “fold change (FC)” value [32] was 8.29. It also gave an IC50 [33] of 2.6 nM, a Vd [34] of 1.9 L/kg and an IC95 [35] of 26 nM. For the same compound, the “fold change (FC)” value [36] was 24.86, the bioavailability [37] was 1% and the Ki [38] was 0.2 nM. For the same compound, the AUC (Canis familiaris) was 31 µM, the IC50 [39] was 77.7 nM and the IC50 [40] was 2.9 nM. The IC50 [41] was 1.3 nM, the “fold change (FC)” value [42] was 8.79 and the “fold change (FC)” value [43] was 78.93. The IC50 [44] was 12.3 nM, the “fold change (FC)” value [45] was 5.14 and the “fold change (FC)” value [46] was 0.93. For the same compound, the IC50 [47] was 881 nM, the “fold change (FC)” value [48] was 629.07 and the IC50 [49] was 34.8 nM. The “fold change (FC)” value [50] was 55.5, the clearance [51] was 16 mL/min/kg and the AUC (Rhesus monkey) was 0.3 µM.
